Assay results of several laboratories.
Lines come from different studies, so protocols differ.
CASP9: Caspase-9 (CASP9, Homo sapiens, UniProt P55211)
PPARA: Peroxisome proliferator-activated receptor alpha (PPARA, Homo sapiens, UniProt Q07869)

Compound	target	assay	system	conditions	endpoint	value
Cc1ncc(C)n2nc(/C=C/c3nc(N4CCCC4)cc(N4CCOCC4)n3)nc12	CASP9	enzyme activity, inhibitor		10 µM	inhibition	11%
CN(C)C(=O)COC(=O)Cc1ccc(OC(=O)c2ccc(NC(=N)N)cc2)cc1	CASP9	enzyme activity, inhibitor		10 µM	inhibition	0%
COc1ncccc1-c1cnn2ccc(N3CCN(C(=O)OC(C)C)CC3)nc12	Mitogen-activated protein kinase kinase kinase 1 (MAP3K1, Homo sapiens, UniProt Q13233)	binding, competition with immobilised ligand		1 µM	remaining binding	49%
Nc1ncc(-c2nc(N3CCOCC3)nc(N3CCOCC3)n2)c(C(F)F)n1	Hepatocyte growth factor receptor (MET, Homo sapiens, UniProt P08581, M1250T)	cell-free assay, competition with immobilised ligand		10 µM	remaining binding	100%
C#Cc1n[nH]c2c(-c3cn([C@@H](C)c4ccccc4)c(=O)[nH]c3=O)cc(F)cc12	Inactive tyrosine-protein kinase PEAK1 (PEAK1, Homo sapiens, UniProt Q9H792)	enzyme activity, inhibitor		0.1 µM	inhibition	6.5%
CN1CCN(c2ccc(Nc3nccc(-c4ccccc4)n3)cc2C(F)(F)F)CC1	Calcium-dependent protein kinase 1 (CDPK1, Plasmodium falciparum, UniProt P62344)	binding		10 µM	remaining binding	13%
O=S(=O)(O)C(F)(F)C(F)(F)OC(F)(C(F)(F)F)C(F)(F)OC(F)C(F)(F)F (stereo not shown)	PPARA	reporter gene, agonist, luciferase			Emax	28%
CN[C@@H](C)C(=O)N[C@@H](CNC(=O)c1ccc(S(=O)(=O)F)c(OC)c1)C(=O)N1CCC[C@H]1C(=O)N[C@@H]1CCc2c(F)cccc21	E3 ubiquitin-protein ligase XIAP, BIR3 (XIAP, Homo sapiens, UniProt P98170)	enzyme activity, inhibitor			kinact	0.0258 s⁻¹
O=C(O)C(F)(OC(F)(F)C(F)(F)C(F)(F)F)C(F)(F)F (stereo not shown)	PPARA	reporter gene, agonist, luciferase			Emax	134%
C#Cc1n[nH]c2c(-c3cn([C@@H](C)c4ccccn4)c(=O)[nH]c3=O)cc(F)cc12	TRAF2 and NCK-interacting protein kinase (TNIK, Homo sapiens, UniProt Q9UKE5)	enzyme activity, inhibitor		0.1 µM	inhibition	-0.3%
COc1cc(Nc2ncc(F)c(Nc3ccc4c(n3)NC(=O)C(C)(C)O4)n2)cc(OC)c1OC	Serine/threonine-protein kinase NIM1 (NIM1K, Homo sapiens, UniProt Q8IY84)	binding, competition with immobilised ligand		10 µM	inhibition	84%
Cc1nn(C)cc1-c1nc2c(N3CCN(Cc4ccc(Cl)cc4)CC3)c(Cl)cnc2[nH]1	Cyclin-dependent kinase-like 1 (CDKL1, Homo sapiens, UniProt Q00532)	binding, competition with immobilised ligand		1 µM	remaining binding	100%
Clc1cccc(-c2c[nH]c3nccc(N4CCOCC4)c23)c1	Serine/threonine-protein kinase 4 (STK4, Homo sapiens, UniProt Q13043)	thermal stability, DSF			ΔTm	> 7.4 °C
COC(=O)CC[C@H](NC(=O)[C@H](CC(C)C)NC(=O)OCc1ccccc1)C(=O)N[C@@H](Cc1cnc[nH]1)C(=O)N[C@@H](CC(=O)OC)C(=O)CF	CASP9	enzyme activity, inhibitor		1 µM	inhibition	50%
O=S(=O)(O)C(F)(F)C(F)(F)C(F)(F)C(F)(F)C(F)(F)C(F)(F)F	PPARA	reporter gene, agonist, luciferase	COS-7		Emax	67%
O=C(Nc1cccnn1)N1CCN([C@@H]2CCOc3cc(C(F)(F)F)ccc32)CC1	Corticotropin-releasing factor receptor 1 (CRHR1, Homo sapiens, UniProt P34998)	ligand displacement		20 µM	inhibition	-62%
